# MT1-MMP act inh: inhibitors of human MT1-MMP activation; P50281; HT1080 RFP-PRO-GFP cells, GFP/RFP ratio fluorescence, overnight; percent of plate control window, DMSO zero; GFP/RFP ratio change, % at 20 µM; actives 0.061% (n = 360,000);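 active = GFP/RFP ratio change of at least 30% with cell ATP level not reduced by more than half and red fluorescence within 50% of control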
#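 Material: RFP-PRO-GFP reporter HT1080 cells. Dosing: single-point 20 µM compound, 1% DMSO. Controls: DMSO and RFP-L50D-GFP cell wells. Timing: cells overnight before dosing, compound overnight, 37 °C, 5% CO2. Measure: GFP/RFP fluorescence ratio.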
# TMEM16A inh: inhibitors of mouse TMEM16A calcium-activated chloride channel; HEK293 TMEM16A/YFP iodide influx fluorescence, ionomycin; normalized B-score (activity score, 25-100; higher = stronger inhibition) at 10 µM; actives 1.2% (n = 310,000); AID 588511;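 active = ratio plate-corrected score three or more library SD toward inhibition, starting fluorescence score within five deviations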;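 note: score derived from kinetic fluorescence span divided by baseline fluorescence per well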
# ANO1 activ: activators or potentiators of mouse TMEM16A chloride channel; Q8BHY3; HEK293 TMEM16A/YFP-H148Q/I152L, iodide quench fluorescence; active compounds read low; B-score at 10 µM; actives 0.3% (n = 340,000);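 active = fluorescence-ratio B-score plate-corrected deviation score at least 3 library SD below zero, with starting fluorescence score within 5 deviations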;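 note: channel opened by trigger with iodide after compound preincubation; score built on the fluorescence ratio of max minus min over baseline; more negative score means more quench and so TMEM16A activation or potentiation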
# DAGLB inhibitor: blocks human DAGLB lipase activity. Q8NCG7. HEK293T DAGLB membrane lysate, EnzChek fluorogenic substrate. inhibition, % at 5.17 µM. actives 0.059% (n = 340,000); in the data active = inhibition above about 34%;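 note: 0% = enzyme with vehicle and 100% = wells lacking enzyme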
# Target sequence (Q8NCG7 whole entry, looked up): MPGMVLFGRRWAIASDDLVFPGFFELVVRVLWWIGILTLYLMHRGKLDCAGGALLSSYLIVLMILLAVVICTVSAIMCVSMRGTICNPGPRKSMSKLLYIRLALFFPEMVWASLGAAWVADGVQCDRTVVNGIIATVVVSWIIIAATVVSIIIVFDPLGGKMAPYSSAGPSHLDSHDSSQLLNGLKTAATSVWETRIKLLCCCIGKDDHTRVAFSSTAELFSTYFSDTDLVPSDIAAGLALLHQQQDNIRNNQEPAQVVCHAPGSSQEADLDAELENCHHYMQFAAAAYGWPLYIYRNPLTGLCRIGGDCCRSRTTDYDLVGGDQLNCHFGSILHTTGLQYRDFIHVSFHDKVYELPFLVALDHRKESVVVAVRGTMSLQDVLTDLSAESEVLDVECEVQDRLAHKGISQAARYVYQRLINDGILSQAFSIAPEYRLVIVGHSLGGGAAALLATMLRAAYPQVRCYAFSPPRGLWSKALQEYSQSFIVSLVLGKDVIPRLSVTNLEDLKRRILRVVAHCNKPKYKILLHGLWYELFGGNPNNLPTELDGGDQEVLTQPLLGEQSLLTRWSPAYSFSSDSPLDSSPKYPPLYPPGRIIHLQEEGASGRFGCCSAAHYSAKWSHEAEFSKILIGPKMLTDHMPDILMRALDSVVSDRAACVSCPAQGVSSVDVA
# Active calls of the source: *; i = inactive; nt = no result given. Compounds with a hit are over-represented: about 1.3% of the library has one in this group of screens.
SMILES,MT1-MMP act inh,TMEM16A inh,ANO1 activ,DAGLB inhibitor
Cn1c(SCc2cccc(F)c2)nnc1-c1ccncc1,4,i,nt,4
O=C1NC2(CCCCO2)CO1 (stereo not given),0,i,-11*,-4
COc1ccc(CCNc2nc(-c3ccccn3)cs2)cc1OC,5,i,-6.2*,0
Brc1cccc(C=Nc2cccc3ncccc23)c1,1,i,i,1
CCCc1nc2cc(Cl)c([N+](=O)[O-])cc2o1,0,100*,i,0
CC(C)(C)c1ccc(S(=O)(=O)N2CCN(CC(=O)N3CC(=O)Nc4ccccc43)CC2)cc1,-3,nt,-38*,1
Cc1ccc([C@H]2C[C@H](n3cc(C4CC4)nn3)[C@@H](O)CN2C(=O)C2CCCCC2)cc1,-3,nt,nt,-1
CC1=CC(=C2C(=O)c3ccccc3C2=O)C=C(C)O1,-10,i,i,0
Cc1ccccc1NC(=O)CN1C(=O)NC2(CCCCCCC2)C1=O,2,nt,i,1
C/C(=N\NC(=O)c1ccc(O)cc1)c1ccc2c(c1)Nc1ccccc1S2,2,25*,i,8
Cc1ccc(NC(N)=S)cc1C,5,i,i,0
O=C(O)c1cccc(NC(=S)N/N=C/c2ccccc2OCc2ccc(Br)cc2)c1,3,25*,i,7
Cc1cc(C)c(C(=O)CSc2nnc(-c3ccccc3Br)o2)cc1C,-1,nt,-5*,0
CC(C)NC(=O)Nc1nnc([C@@H]2C[C@H](O)[C@@H](CO)O2)s1,1,nt,nt,nt
COc1ccc(C2=NOC(C(=O)Nc3ccc4c(c3)OCO4)C2)cc1 (stereo not given),0,i,i,-8
CS(=O)(=O)Nc1ccccc1C(=O)Nc1cccc(Cl)c1,-3,25*,i,5
CCC(=O)Nc1nc(=S)ss1,-1,i,i,-2
CCOC(=O)[C@]12CCC=C1N(Cc1cccc3ccccc13)C(=O)[C@H](CC(=O)NCC1CCCCC1)C2,-4,nt,nt,nt
N#C/C(=C(/O)c1ccccc1F)c1nc2cc(C(F)(F)F)ccc2s1,-5,i,i,9
O=C(Nc1ccccc1)Nc1nnc([C@@H]2C[C@H](O)[C@@H](CO)O2)s1,-2,nt,nt,nt
COc1cccc(CNC(=O)[C@@H]2CCCN2C(=O)[C@@H]2CCCN2C(=O)c2cccc3ccccc23)c1,4,nt,nt,nt
O=C1CCCN1CCCN=c1c([N+](=O)[O-])nn(-c2ccc(Cl)cc2)n1O,3,nt,-42*,1
c1cnc(N2CCN(Cc3ccc4c(c3)OCO4)CC2)nc1,3,i,i,-12
CCCOC(=O)c1ccc(Oc2c(-c3ccc(OC)cc3O)n[nH]c2C)cc1,7,i,i,-4
Cc1ccc(NC(=O)Nc2ccc(Cl)cn2)cc1,0,nt,-5.9*,-1
SMILES,MT1-MMP act inh,TMEM16A inh,ANO1 activ,DAGLB inhibitor
O=C(c1ccc(Cl)cc1)C1CCN(C(=O)N2CCOCC2)CC1,-4,i,i,0
Cc1onc(-c2ccccc2)c1C(=O)NNC(=S)NC(=O)c1ccc(Br)cc1,2,100*,i,7
O=C(NCC1CCCO1)C1CCCN(Cc2cnn(-c3ccccc3)c2-n2cccc2)C1 (stereo not given),1,i,-25*,0
O=C(COc1ccccc1)Nc1ccncc1,2,i,i,-3
C=CCNc1oc(Cc2cccc3ccccc23)nc1C#N,-3,i,i,-6
COc1ccc(NS(=O)(=O)c2ccc(C(=O)N3CCN(Cc4ccccc4)CC3)cc2)cc1,1,25*,i,-1
COc1ccc2nc(NC(=O)CSc3nnc4n3C(C)(C)Cc3ccccc3-4)sc2c1,1,i,-8*,0
COc1ccc(C)cc1Nc1n[n+](-c2ccccc2)c(-c2c(Cl)cccc2Cl)s1,nt,100*,nt,nt
CCNC(=O)N(C)C[C@H]1N[C@@](C)(C(=O)OC)[C@H]2C(=O)N(Cc3ccccc3)C(=O)[C@@H]12,3,nt,i,-1
CCOC(=O)C1CCN(c2nc(-c3ccccc3)nc3c2oc2ccccc23)CC1,-2,i,i,-6
Nc1nc2c(ncn2[C@@H]2O[C@H](CNCc3cnc(N4CCOCC4)s3)[C@@H](O)[C@H]2O)c(=O)[nH]1,1,nt,nt,nt
Cc1cc(OCC(=O)OCC(=O)N2CCCc3ccccc32)ccc1Cl,0,nt,nt,-7
CCOC(=O)[C@@H](NC(=O)/C=C/[C@H]1O[C@@H](n2ccc(=O)[nH]c2=O)[C@H](O)[C@@H]1O)C(C)C,1,nt,nt,nt
CC(C)(C)n1nnnc1C(c1ccccn1)N(Cc1ccccc1)Cc1ccc(Cl)cc1 (stereo not given),-16,i,-5.1*,-6
Cc1cc(C)cc(NC(=O)C2CCN(c3nccs3)CC2)c1,-1,i,-14*,0
Cc1ccc(NS(=O)(=O)c2ccc(NC(=O)CSc3ccc(Cl)cc3)cc2)c(C)c1,-2,25*,i,-8
COc1ccc(C=C2SC(=O)NC2=O)cc1OC,8,nt,i,1
O=C(Cc1ccccc1F)Nc1ccccc1N1CCCC1,-2,i,i,-2
O=S(=O)([N-]c1nc2ccccc2nc1-[n+]1ccc(-c2ccncc2)cc1)c1ccccc1,-81,i,-5.3*,-5
CCOC(=O)c1c(NC(=O)CSc2nnc(-c3ccccc3)o2)sc(C(C)=O)c1C,-6,i,i,0
CCc1ccc([C@@H]2C[C@H]3[C@@H](CN2S(=O)(=O)c2ccc(C)cc2)C(=O)C[C@@H](c2ccc(C)cc2)N3S(=O)(=O)c2ccc(C)cc2)cc1,-1,nt,nt,-6
CCc1cccc2c(C(=O)CSc3nnc(C4CC4)o3)c[nH]c12,6,nt,i,0
COC(=O)c1ccc(C(=O)N2CCCC(C)(C(=O)NS(=O)(=O)C3CC3)C2)cc1 (stereo not given),-1,nt,nt,nt

# Screening results (PubChem)
